# UBC13 inh: UBC13 polyubiquitin chain formation inhibitors, primary screen, biochemical, TR-FRET, uHTS. Ubiquitin-conjugating enzyme E2 N (Homo sapiens), P61088. inhibition, % at 20 µM. actives 0.47% (n = 330,000); in the data active means inhibition above about 45%, passing the limit was not always enough; inconclusive means no clear call, values can overlap the other calls
# Target sequence (P61088 whole entry, looked up): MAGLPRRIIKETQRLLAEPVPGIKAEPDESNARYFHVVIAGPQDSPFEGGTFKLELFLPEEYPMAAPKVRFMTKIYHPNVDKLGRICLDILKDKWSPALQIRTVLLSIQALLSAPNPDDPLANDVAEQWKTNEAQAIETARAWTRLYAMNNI
# PP1 inh: PP1-alpha phosphatase inhibitors, primary screen, counter-screen for PP5 inhibitor project, biochemical, fluorescence, OMFP substrate, single point; inhibition, % at 6.7 µM; actives 0.9% (n = 320,000); purified PP1alpha; Serine/threonine-protein phosphatase PP1-alpha catalytic subunit (Homo sapiens), P62136; AID 2235, 2010;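 active means inhibition above the mean inhibition of all tested compounds plus 3 SD, computed separately for each screening campaign, cut at about 15% in these data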
# Target sequence (P62136 whole entry, looked up): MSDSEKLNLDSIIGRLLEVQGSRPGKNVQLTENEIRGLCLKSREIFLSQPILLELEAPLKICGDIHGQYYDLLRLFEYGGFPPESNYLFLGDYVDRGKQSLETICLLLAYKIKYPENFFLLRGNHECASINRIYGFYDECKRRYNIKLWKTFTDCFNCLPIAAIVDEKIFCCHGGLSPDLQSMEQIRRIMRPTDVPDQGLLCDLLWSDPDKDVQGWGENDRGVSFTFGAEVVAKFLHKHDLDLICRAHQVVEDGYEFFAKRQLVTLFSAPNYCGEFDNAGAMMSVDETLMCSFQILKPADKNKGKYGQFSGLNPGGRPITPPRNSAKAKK
# p-CIP stab down: p/CIP-EGFP fusion destabilizers, primary screen, fluorescence, F442A cells | Q05BA5 | 16 h | decrease of EGFP signal, % at 10 µM | actives 0.01% (n = 290,000) | AID 1984, 2009;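 active means EGFP signal decrease of at least 30% at 10 µM or well 3 SD below plate mean, unless failing retest; inactive means the rest, including hits failing retest or dose response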
# T cruzi inh: inhibitors of intracellular T. cruzi growth, primary screen, luminescence, NIH3T3 host cells; T. cruzi beta-gal in NIH3T3, 90 h; actives 1.4% (n = 300,000); inhibition, % (concentration not given with the values);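 active means mean inhibition across valid replicates above about 55%, limit read from the data; inconclusive means mean below that limit but half or more replicates reach it; inactive means mean below it, under half of replicates reach it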;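 further: signal also drops with host cell toxicity which is not excluded here; 0% = plate median of DMSO wells and 100% = zero luminescence signal; higher percent means less beta-gal luminescence so fewer parasites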
#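 System: mouse NIH/3T3 fibroblasts infected with β-gal-expressing T. cruzi Tulahuen C4 / Input: NIH/3T3 cells, 5,000 per well / Buffer or medium: Low-serum DMEM with 2% FBS / Probe or stimulus: 5000 reporter trypomastigotes per well / Schedule: ≥90 h infection period, 3 h prior cell attachment / Measured by: GalScreen luminescence, 60 min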
# AI-2 QS modul: Vibrio harveyi AI-2 quorum sensing modulators, primary screen, JMH597 strain, luminescence/OD600 ratio. Vibrio harveyi JMH597 AI-2 luminescence/OD600 ratio, 9 h; stronger effect = lower value; strain lacks LuxN and CqsS sensors; 0 = neutral-control median. activity change, % at 7.5 µM. actives 0.4% (n = 300,000); in the data active means activity change below about -75%, passing the limit was not always enough; inconclusive means no clear call, values can overlap the other calls;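 further: luminescence divided by OD600 gain over 9 h not by final OD600 alone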
# Casp3 counter: CASP3 inhibitor validation, counterassay for project on UBE2N polyubiquitination blockers, biochemical, one dose | Recombinant caspase-3, Caspase-Glo 3/7 luminescence, 60 min | shares compounds with UBC13 inh | inhibition, % at 20 µM | actives 4% (n = 1,400);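 active means mean inhibition across replicates above about 26%, limit read from the data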;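 further: plate controls were DMSO with caspase-3 for no effect and DMSO wells lacking enzyme for full effect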
# UBC13 confirm: UBC13 polyubiquitination inhibitors, single-point retest, confirmation, biochemical, TR-FRET, single concentration; actives 68% (n = 1,400); inhibition, % at 10 µM; shares compounds with UBC13 inh; AID 488859, 2010; in the data active means inhibition above about 45%; inconclusive means no clear call, values can overlap the other calls
# An asterisk follows results filed as active; ? = inconclusive; · = not tested or not shown. Sampled rows, rich in hits. Any-hit rate of the full collection: about 2.8%.
SMILES,UBC13 inh,PP1 inh,p-CIP stab down,T cruzi inh,AI-2 QS modul,Casp3 counter,UBC13 confirm
OCC1(Cc2cccc(Cl)c2)CCCN(Cc2ccc(F)c(F)c2)C1 (stereo unspecified),4,0,8,23,22,·,·
Cn1c(/C=C/c2ccc(Cl)cc2Cl)c([N+](=O)[O-])c(=O)n(C)c1=O,4,-5,-2,9,-7,·,·
CCCc1nnc(NC(=O)c2nc(S(=O)(=O)Cc3ccc(C)cc3)ncc2Cl)s1,59*,-2,-22,-4,5,0,54*
COc1ccc(CNC(=O)C(C)OC(=O)Cn2cnc3c2c(=O)n(C)c(=O)n3C)cc1 (stereo unspecified),-1,·,·,·,·,·,·
CN(CC(=O)Nc1c(Cl)cccc1Cl)C(=O)c1sccc1-c1ccccc1,-6,-1,·,-9,13,·,·
CN(C)CCCNC(=O)C(=O)NCC1OCCN1S(=O)(=O)c1cccs1 (stereo unspecified),46*,-3,6,12,27,4,33
C=CCN(CC=C)CCCOc1ccc(C)cc1OC,-6,1,-5,28,51,·,·
CSCCC(NC(=O)COc1ccccc1)C(=O)N1CCC(C(N)=O)CC1 (stereo unspecified),68*,-1,·,·,·,2,86*
O=C(CCCCn1c(=O)c2ccccc2n(Cc2ccccc2)c1=O)NC1CCN(Cc2ccccc2)CC1,94*,-1,7,59*,7,1,108*
CCOc1ccc2nc(NC(NC(=O)CC)(C(=O)OC)C(F)(F)F)sc2c1 (stereo unspecified),2,-4,0,-3,0,·,·
CCOc1cc(/C=C/C(=O)Nc2ccc(C(=O)NCCN(CC)CC)cc2)ccc1OCC(C)C,78*,0,12,51,-4,-2,96*
COc1ccc(Cl)cc1S(=O)(=O)Nc1noc2ccccc12,5,1,-12,-3,28,·,·
O=C1c2cccc3cccc(c23)C(=O)N1CC1CCN(CC(O)COCc2ccc3c(c2)OCO3)CC1 (stereo unspecified),95*,1,-9,41,8,-5,103*
CCOc1cccc2sc(N(CCCN(C)C)C(=O)c3ccc(S(=O)(=O)N(CC)Cc4ccccc4)cc3)nc12,51*,13,-12,20,-5,-4,93*
CC[C@@H](C)[C@@H]1CN([C@@H](CN2CCC[C@H]2CN2C(N)=NC[C@H]2CC(C)C)C(C)C)C(=N)N1CCCC1CCCC1,66*,·,·,·,·,3,58*
Cc1ccc(S(=O)(=O)N2CCOCC2)cc1C(=O)OCC(=O)N(Cc1ccccc1)C(C)C,11,0,·,·,·,·,·
COc1ccc(-c2c3c(nc4sc(C(=O)Nc5ccccc5)c(N)c24)CCC3)cc1,46*,3,·,16,27,2,38
CCc1nnc2n1N=C(c1ccc(OC)cc1)CS2,-4,2,-10,4,7,·,·
O=C(Nc1ccc(F)cc1)c1cc(-c2ccccn2)nc2c(Cl)cccc12,4,2,8,4,43,·,·
O=C(N/N=C/c1ccccc1)c1ccco1,3,-4,-6,-5,7,·,·
Cc1ccc(-c2noc(-c3ccoc3C)n2)cc1,-3,-6,6,0,10,·,·
Cc1nn(C2CCS(=O)(=O)C2)c(Cl)c1/C=C/C(=O)OCC(=O)Nc1ccc2c(c1)OCO2 (stereo unspecified),-2,2,-6,-6,18,·,·
CN(C)CCCOc1ccc2c(c1)Sc1ccccc1CC2=O,9,3,6,33,3,·,·
C#CCOCCOCCOCCNc1nc(N2CCN(C(=O)[C@H](CCCCN)n3cc([C@@H](N)CC(C)C)nn3)CC2)nc(N2CCN(C(=O)[C@H](Cc3cc4ccccc4[nH]3)n3cc([C@@H](N)Cc4ccc(O)cc4)nn3)CC2)n1,103*,17*,9,-10,-5,2,116*
C#CCOCCOCCOCCNc1nc(N2CCN(C(=O)CCCCCCCCCCNC(=O)[C@@H](CCC(=O)O)n3cc(CCCCCN)nn3)CC2)nc(N2CCN(C(=O)CCCCCCCCCCNC(=O)[C@H](CO)n3cc(CCCCCN)nn3)CC2)n1,102*,15*,·,·,·,-4,74*
SMILES,UBC13 inh,PP1 inh,p-CIP stab down,T cruzi inh,AI-2 QS modul,Casp3 counter,UBC13 confirm
CCCCCCCNC(=O)C1(CC2CC(c3ccc(Cl)cc3)=NO2)CCNCC1 (stereo unspecified),83*,4,9,27,-13,0,80*
COc1cccc(-c2c(-c3cc(OC)cc(OC)c3)n(C)c3ccc(-c4ccc(OC)nc4)cc23)c1,46*,3,·,·,·,3,?
CC(C)n1cnc2c(N(C)c3ccccc3)nc(N(CCN(C)C)Cc3ccccc3)nc21,57*,-2,-6,51,23,-4,38
O/N=C/c1cn(-c2ccccc2)nc1-c1ccc2c(c1)OCCO2,46*,2,-10,13,17,-2,48*
COc1ccc(S(=O)(=O)Nc2ccc(C)cn2)cc1,46*,-1,0,-3,·,-2,-3
COc1ccc2nc(SCc3nc(N)nc(Nc4ccccc4)n3)[nH]c2c1,46*,3,-11,8,16,-3,38
COc1cccc(CNc2nc(-c3cccnc3)nc3ccccc23)c1,53*,-2,9,42,19,3,42
COc1ccc(CNC(=O)CN2C(=O)NC(C)(c3cccc(Br)c3)C2=O)cc1 (stereo unspecified),1,-1,-8,4,2,·,·
CCC[C@@H](CN1CCC[C@H]1CN1C(N)=NC[C@@H]1Cc1ccccc1)N1C[C@@H]([C@H](C)CC)N(CCCC2CCCC2)C1=N,91*,·,·,·,·,2,85*
O=C(N/N=C/c1c[nH]c2ccccc12)c1cc(-c2ccc(-c3ccccc3)cc2)n[nH]1,-9,10,-4,33,15,·,·
COc1ccccc1C(CNC(=O)CNC(=O)c1ccccc1Cl)N1CCCC1 (stereo unspecified),51*,-3,·,·,·,-3,62*
C#CCOCCOCCOCCNc1nc(N2CCN(C(=O)[C@H](CCC(=O)O)n3cc(C(N)Cc4ccc(O)cc4)nn3)CC2)nc(N2CCN(C(=O)[C@H](Cc3ccc(O)cc3)n3cc(C(N)CC(C)C)nn3)CC2)n1 (stereo partly specified),-13,·,6,-10,31,·,·
COc1ccc2sc(N(CCCN(C)C)C(=O)c3ccc(S(=O)(=O)N(C)Cc4ccccc4)cc3)nc2c1,48*,1,·,55*,32,-2,93*
O=C(CSc1nnc(-c2ccco2)o1)c1ccc(O)cc1O,4,4,11,-16,5,·,·
CC1(C)Cc2c(sc(NC(=O)C(=O)N3CCCC3)c2C(N)=O)CO1,86*,-6,4,-19,13,4,105*
O=C(NCC1CCN(Cc2ccccc2F)CC1)C1CCCN(c2ncnc3c2nc2n3CCCCC2)C1 (stereo unspecified),47*,0,3,29,·,1,60*
C=CCOC(=O)C1=C(C)N=C2SCCC(=O)N2C1/C=C/c1ccccc1 (stereo unspecified),-18,-3,-4,15,20,·,·
Cc1ccccc1C(=O)NCC(=O)NNC(=S)NC(=O)c1ccccc1C,87*,2,-6,-6,9,4,78*

# Screening results as filed in PubChem BioAssay.
